From PubChem BioAssay AID602424 (Sanford-Burnham Center for Chemical Genomics, 2012) come the findings set out here.

Calls of active or inactive are those of the source.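 How the source made its calls: active means IC50 at or below 20 µM; inactive means the rest.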 A value given as a limit tells only on which side of the number the result lay.

The experiment concerns the target Glucose-6-phosphate 1-dehydrogenase (Homo sapiens) (UniProt P11413). The experiment is described as follows: human G6PD enzyme inhibition selectivity, SAR follow-up, selectivity assay for PfG6PD antimalarial inhibitor project, biochemical, fluorescence, dose response, set 4 (AID 602424). To be noted: recombinant human G6PD, NADPH-diaphorase-resazurin fluorescence. Put shortly: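 System: human glucose-6-phosphate dehydrogenase enzyme (hG6PD); Technique: resazurin-diaphorase fluorescence, Ex 530 nm, Em 590 nm; Also added: 320 µM glucose-6-phosphate substrate plus 6 µM NADP cofactor; Times: 90 min enzyme reaction at room temperature, in dark; Control set: no-substrate wells as low control; Compound: concentration series with 0.8% DMSO.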

Glucose-6-phosphate 1-dehydrogenase (Homo sapiens), sequence (P11413 whole entry, looked up): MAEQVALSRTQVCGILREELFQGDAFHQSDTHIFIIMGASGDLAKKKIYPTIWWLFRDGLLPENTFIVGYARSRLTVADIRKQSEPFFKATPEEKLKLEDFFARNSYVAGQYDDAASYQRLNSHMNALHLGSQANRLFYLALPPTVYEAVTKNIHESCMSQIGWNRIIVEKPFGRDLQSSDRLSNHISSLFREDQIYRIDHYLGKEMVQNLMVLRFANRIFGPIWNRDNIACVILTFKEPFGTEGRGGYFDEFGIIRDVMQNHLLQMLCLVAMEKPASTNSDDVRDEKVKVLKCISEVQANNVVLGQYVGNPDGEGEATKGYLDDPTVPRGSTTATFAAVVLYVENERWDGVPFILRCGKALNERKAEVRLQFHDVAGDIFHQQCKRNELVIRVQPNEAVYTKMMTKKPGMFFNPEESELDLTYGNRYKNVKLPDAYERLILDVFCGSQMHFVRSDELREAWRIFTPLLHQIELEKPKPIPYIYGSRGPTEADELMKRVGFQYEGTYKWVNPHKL

On to `CCN1CCC[C@@H]1CNC(=O)c1ccc2c(c1)NC(=O)c1cccc(C)c1S2`, for which the IC50 is > 80 µM (inactive).

Consider `CCCCN1CCCC1CNC(=O)c1ccc2c(c1)NC(=O)c1ccccc1S2` (configuration not stated), for which the IC50 is > 80 µM (inactive).

Regarding `CCCN1CCCCC1CNC(=O)c1ccc2c(c1)NC(=O)c1ccccc1S2` (configuration not stated), the IC50 was > 80 µM (inactive).

In the case of `O=C(NCC1CCCCN1)c1ccc2c(c1)NC(=O)c1ccccc1S2` (configuration not stated), the IC50 is > 80 µM (inactive).

`CCN1CCC[C@@H]1CNC(=O)c1ccc2c(c1)NC(=O)c1ccccc1N2`: the IC50 is > 80 µM (inactive).

Take `CCN1CCC[C@@H]1CNC(=O)c1ccc2c(c1)NC(=O)c1ccc(F)cc1S2`: the IC50 was > 80 µM (inactive).

Regarding `CN1CCCC1CNC(=O)c1ccc2c(c1)NC(=O)c1ccccc1S2` (configuration not stated), the IC50 was > 80 µM (inactive).

On to `CN1CCCCC1CNC(=O)c1ccc2c(c1)NC(=O)c1ccccc1S2` (configuration not stated), for which the IC50 is > 80 µM (inactive).

`CCN1CCC(NC(=O)c2ccc3c(c2)NC(=O)c2ccccc2S3)C1` (configuration not stated): the IC50 was > 80 µM (inactive).

For `CCN1CCC[C@@H]1CNC(=O)c1ccc2c(c1)NC(=O)c1cc(C)ccc1S2`, the IC50 is > 80 µM (inactive).

Regarding `CCCN1CCC[C@@H]1CNC(=O)c1ccc2c(c1)NC(=O)c1ccccc1S2`, the IC50 was > 80 µM (inactive).

On to `CCN1CCCCC1CNC(=O)c1ccc2c(c1)NC(=O)c1ccccc1S2` (configuration not stated), for which the IC50 was > 80 µM (inactive).

Turning to `CCN1CCC[C@@H]1CNC(=O)c1ccc2c(c1)NC(=O)c1cc(F)ccc1S2`, the IC50 is > 80 µM (inactive).

On to `CCCN1CCC(NC(=O)c2ccc3c(c2)NC(=O)c2ccccc2S3)C1` (configuration not stated), for which the IC50 was > 80 µM (inactive).

Regarding `CN1CCC(NC(=O)c2ccc3c(c2)NC(=O)c2ccccc2S3)C1` (configuration not stated), the IC50 was > 80 µM (inactive).

On to `O=C(NC[C@H]1CCCN1)c1ccc2c(c1)NC(=O)c1ccccc1S2`, for which the IC50 was > 80 µM (inactive).

For the compound `CCCCCCN1CCCC1CNC(=O)c1ccc2c(c1)NC(=O)c1ccccc1S2` (configuration not stated), the IC50 was > 80 µM (inactive).
